Experimental data reported in ChEMBL document CHEMBL1125870, “Chemical and biological studies on a series of lipid-soluble (trans-(R,R)- and -(S,S)-1,2-diaminocyclohexane)platinum(II) complexes incorporated in liposomes” (J Med Chem, 1991).

How the values were obtained:
Mus musculus [1] = assay: Compound was tested for its efficacy against L1210 Leukemia in mice at a dose of 25 mg/kg through intraperitoneal route.(Treatment schedule day is 1).; assay type: functional, organism-based; set-up: dose 25 mg/kg
Outline: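 Six B6D2F1 mice per group, 20-25 g, inoculated ip with 10^6 L1210/0 cells on day 0. A single ip dose of liposomal Pt (DMPC:DMPG 7:3 multilamellar vesicles in 0.9% NaCl) was given on day 1; doses of 12.5, 25 and 50 mg/kg were tested. %T/C = median survival treated/control ×100; study ended day 60; mean of three experiments.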

Mus musculus [2] = assay: Compound was tested for its efficacy against L1210 / cisplatin Leukemia in mice at a dose of 25 mg/kg through intraperitoneal route.(Treatment schedule day is 1,5,9).; assay type: functional, organism-based; set-up: dose 25 mg/kg
Outline: (§1)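 L1210/cisplatin cells (NCI repository) passaged weekly ip in BDF1 mice. Groups of six B6D2F1 mice, 20-25 g, inoculated ip with 10^6 cells on day 0, then given liposomal Pt (DMPC:DMPG 7:3 multilamellar vesicles in 0.9% NaCl) or cisplatin ip on days 1, 5 and 9. Read-out %T/C = median survival treated/control ×100; study ended day 60; average of two experiments.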

Mus musculus [3] = assay: Compound was tested for its efficacy against L1210 Leukemia in mice at a dose of 25 mg/kg through intraperitoneal route.(Treatment schedule day is 1,5,9).; assay type: functional, organism-based; set-up: dose 25 mg/kg
Outline: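 L1210/0 leukemia passaged weekly ip in BDF1 mice. Six B6D2F1 mice per group (20-25 g) received 10^6 cells ip on day 0. Liposomal Pt (DMPC:DMPG 7:3 MLVs in 0.9% NaCl) or cisplatin was given ip on days 1, 5, 9; doses tested 12.5, 25, 50 mg/kg. Optimal dose is the highest %T/C without toxic deaths. %T/C is from median survival; study ended day 60; average of two experiments.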

Rattus norvegicus [4] = organism: Rattus norvegicus; assay: Compound was tested for the subacute single dose from the toxicity studies in rats.; assay type: organism-based; conditions: in vivo
Mus musculus [5] = assay: Compound was tested for its efficacy against L1210 / cisplatin Leukemia in mice at a dose of 5 mg/kg through intraperitoneal route.(Treatment schedule day is 1,5,9).; assay type: functional, organism-based; set-up: dose 5 mg/kg; outline: as §1
Mus musculus [6] = assay: Compound was tested for its efficacy against L1210 Leukemia in mice at a dose of 5 mg/kg through intraperitoneal route.(Treatment schedule day is 1,5,9).; assay type: functional, organism-based; set-up: dose 5 mg/kg
Rattus norvegicus [7] = organism: Rattus norvegicus; assay: Compound was tested for the subacute single dose from the toxicity studies in rats; assay type: organism-based; conditions: in vivo

Substance | T/C (Mus musculus [1]) | LD50 (Rattus norvegicus [4]) | other results
Pt (2,2-diethylhexanoato)2((R,R)-dach) [listing 1 of 2 here] | 253% | – | T/C (Mus musculus [2]): 231%; T/C (Mus musculus [3]): 257%
Pt (2,2-diethyl-4-methylpentanoato)2((R,R)-dach) [listing 1 of 2 here] | 225% | – | T/C (Mus musculus [2]): 185%; T/C (Mus musculus [3]): 257%
CISPLATIN [listing 1 of 2 here] | – | 17.5 mg/kg | –
CISPLATIN [listing 2 of 2 here] | 175% | – | T/C (Mus musculus [5]): 112%; T/C (Mus musculus [6]): 220%
Pt (2,2-diethyl-4-methylpentanoato)2((S,S)-dach) [listing 1 of 2 here] | – | – | LD50 (Rattus norvegicus [7]): 81 mg/kg
Liposomal preparation of (ttans-(R,R)-dach)Pt complex containing isomeric mixture of neodecanoic acid (L-NDDP) [listing 1 of 2 here] | – | 54 mg/kg | –
Pt (2,2-dimethyloctanoato)2((S,S)-dach) [listing 1 of 2 here] | 150% | – | –
Pt (2,2-diethyl-4-methylpentanoato)2((S,S)-dach) [listing 2 of 2 here] | 160% | – | –
Pt (2,2-diethylhexanoato)2((S,S)-dach) [listing 1 of 2 here] | – | 104 mg/kg | –
Pt (2,2-dimethyl-4-ethylhexanoato)2((R,R)-dach) | 212% | – | –
Liposomal preparation of (ttans-(R,R)-dach)Pt complex containing isomeric mixture of neodecanoic acid (L-NDDP) [listing 2 of 2 here] | 187% | – | T/C (Mus musculus [2]): 200%; T/C (Mus musculus [3]): 312%
Pt (2,2-dimethyloctanoato)2((R,R)-dach) [listing 1 of 2 here] | 234% | – | T/C (Mus musculus [2]): 355%; T/C (Mus musculus [3]): 257%
Pt (2,2-diethyl-4-methylpentanoato)2((R,R)-dach) [listing 2 of 2 here] | – | 62.3 mg/kg | –
Pt (2,2-dimethyloctanoato)2((S,S)-dach) [listing 2 of 2 here] | – | 87 mg/kg | –
Pt (2,2-diethylhexanoato)2((S,S)-dach) [listing 2 of 2 here] | 190% | – | –
Pt (2,2-diethylhexanoato)2((R,R)-dach) [listing 2 of 2 here] | – | 80.8 mg/kg | –
Pt (2,2-dimethyloctanoato)2((R,R)-dach) [listing 2 of 2 here] | – | 94.5 mg/kg | –
